Assay results taken from article PMC7433031 (European journal of medicinal chemistry, 2020).

Columns and labels:
MOLT-4 T-ALL cells = assay: MOLT-4 cell viability assay; assay type: cell-based, human
BCL-XL = BCL-XL (Homo sapiens, UniProt Q07817); assay: Western blot of BCL-XL protein levels in MOLT-4 cells; assay type: cell-based; conditions: 100 nM, 16 h, Western blot (Figure 3)
In short: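 MOLT-4 cells were treated for 16 h with test compound (100 nM for VHL-based, 50 nM for CRBN-based, or a concentration series for DC50). Other runs used 100 nM over a time course, or 16 h exposure followed by washout into drug-free medium. Some cells were pretreated 2 h with 10 μM pomalidomide or 1 μM MG-132. Immunoblot bands were normalized to β-actin and expressed as % remaining versus vehicle.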

BCL-XL, sequence (Q07817 whole entry): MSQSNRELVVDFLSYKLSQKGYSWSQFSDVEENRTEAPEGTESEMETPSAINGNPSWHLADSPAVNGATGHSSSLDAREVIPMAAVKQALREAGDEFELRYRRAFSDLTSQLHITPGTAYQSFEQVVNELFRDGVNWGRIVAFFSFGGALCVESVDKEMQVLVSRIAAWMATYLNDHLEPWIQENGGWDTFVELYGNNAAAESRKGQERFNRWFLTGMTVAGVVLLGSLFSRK

Compound: Cc1ncsc1-c1ccc([C@H](C)NC(=O)[C@@H]2C[C@@H](O)CN2C(=O)[C@@H](NC(=O)CCOCCC(=O)N2CCN(CC[C@H](CSc3ccccc3)Nc3ccc(S(=O)(=O)NC(=O)c4ccc(N5CCN(CC6=C(c7ccc(Cl)cc7)CCC(C)(C)C6)CC5)cc4)cc3S(=O)(=O)C(F)(F)F)CC2)C(C)(C)C)cc1 [Compound 3a, (2S,4R)-1-((S)-2-(3-(3-(4-((R)-3-((4-(N-(4-(4-((4’-Chloro-4,4-dimethyl-3,4,5,6-tetrahydro-[1,1’-biphenyl]-2-yl)methyl)piperazin-1-yl)benzoyl)sulfamoyl)-2-((trifluoromethyl)sulfonyl)phenyl)amino)-4-(phenylthio)butyl)piperazin-1-yl)-3-oxopropoxy)propanamido)-3,3-dimethylbutanoyl)-4-hydroxy-N-((S)-1-(4-(4-methylthiazol-5-yl)phenyl)ethyl)pyrrolidine-2-carboxamide]
- times less potent than 1e in MOLT-4 cell viability (MOLT-4 T-ALL cells; MOLT-4, versus 1e): ~ 4 times

Compound: Cc1ncsc1-c1ccc([C@H](C)NC(=O)[C@@H]2C[C@@H](O)CN2C(=O)[C@@H](NC(=O)CCCCCC(=O)N(C)CC[C@H](CSc2ccccc2)Nc2ccc(S(=O)(=O)NC(=O)c3ccc(N4CCN(CC5=C(c6ccc(Cl)cc6)CCC(C)(C)C5)CC4)cc3)cc2S(=O)(=O)C(F)(F)F)C(C)(C)C)cc1 [Compound 5, N^1-((R)-3-((4-(N-(4-(4-((4’-Chloro-4,4-dimethyl-3,4,5,6-tetrahydro-[1,1’-biphenyl]-2-yl)methyl)piperazin-1-yl)benzoyl)sulfamoyl)-2-((trifluoromethyl)sulfonyl)phenyl)amino)-4-(phenylthio)butyl)-N^7-((S)-1-((2S,4R)-4-hydroxy-2-(((S)-1-(4-(4-methylthiazol-5-yl)phenyl)ethyl)carbamoyl)pyrrolidin-1-yl)-3,3-dimethyl-1-oxobutan-2-yl)-N^1-methylheptanediamide]
- BCL-XL degradation in MOLT-4 cells at 100 nM (BCL-XL): weak BCL-XL degradation

Compound: (2S,4R)-1-((S)-2-(2-(2-(4-((R)-3-((4-(N-(4-(4-((4’-Chloro-4,4-dimethyl-3,4,5,6-tetrahydro-[1,1’-biphenyl]-2-yl)methyl)piperazin-1-yl)benzoyl)sulfamoyl)-2-((trifluoromethyl)sulfonyl)phenyl)amino)-4-(phenylthio)butyl)piperazin-1-yl)ethoxy)acetamido)-3,3-dimethylbutanoyl)-4-hydroxy-N-((S)-1-(4-(4-methylthiazol-5-yl)phenyl)ethyl)pyrrolidine-2-carboxamide [Compound 4a]
- IC50 (MOLT-4 T-ALL cells; read-out: IC50, reduction of MOLT-4 cell viability, MOLT-4 cells, 48 h treatment, means of at least three independent experiments (Tables 1-4)): 151 nM

Compound: CC1(C)CCC(c2ccc(Cl)cc2)=C(CN2CCN(c3ccc(C(=O)NS(=O)(=O)c4ccc(N[C@H](CCN5CCN(C(=S)NCCOCCOCCNc6cccc7c6C(=O)N([C@@H]6CCC(=O)NC6=O)C7=O)CC5)CSc5ccccc5)c(S(=O)(=O)C(F)(F)F)c4)cc3)CC2)C1 (racemic) [Compound 11b, 4-(4-((2-(4-Chlorophenyl)-5,5-dimethylcyclohex-1-enyl)methyl)piperazin-1-yl)-N-(4-((2R)-4-(4-(2-(2-(2-(2-(2,6-dioxopiperidin-3-yl)-1,3-dioxoisoindolin-4-ylamino)ethoxy)ethoxy)ethylcarbamothioyl)piperazin-1-yl)-1-(phenylthio)butan-2-ylamino)-3-(trifluoromethylsulfonyl)phenylsulfonyl)benzamide]
- fold decrease in potency compared to 11a (MOLT-4 T-ALL cells; MOLT-4, versus 11a): ~ 6 fold
